Laboratory results published in ChEMBL document CHEMBL2331528, “Design and synthesis of bicyclic pyrazinone and pyrimidinone amides as potent TF-FVIIa inhibitors” (Bioorg Med Chem Lett, 2013).

Assays:
[1] = biological target: Coagulation factor VII/tissue factor (Homo sapiens, UniProt P08709); assay: Inhibition of tissue factor-factor 7a (unknown origin) interaction by chromogenic substrate assay; type: protein-complex assay
Procedure, shortened: (§1)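 Ki from chromogenic substrate assays at 25 °C; n = 2.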

Prothrombin = Prothrombin (Homo sapiens, UniProt P00734); assay: Inhibition of thrombin (unknown origin) by chromogenic substrate assay; procedure, shortened: as §1
Coagulation factor X = Coagulation factor X (Homo sapiens, UniProt P00742); assay: Inhibition of factor-10a (unknown origin) by chromogenic substrate assay; procedure, shortened: as §1
Sequence of Coagulation factor X (P00742 41-179 limits assumed): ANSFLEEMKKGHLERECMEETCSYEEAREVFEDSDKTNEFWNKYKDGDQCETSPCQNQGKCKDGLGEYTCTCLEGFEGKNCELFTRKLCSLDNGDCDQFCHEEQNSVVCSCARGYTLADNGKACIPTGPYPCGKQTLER
Sequence of Coagulation factor X (P00742 235-488 limits assumed): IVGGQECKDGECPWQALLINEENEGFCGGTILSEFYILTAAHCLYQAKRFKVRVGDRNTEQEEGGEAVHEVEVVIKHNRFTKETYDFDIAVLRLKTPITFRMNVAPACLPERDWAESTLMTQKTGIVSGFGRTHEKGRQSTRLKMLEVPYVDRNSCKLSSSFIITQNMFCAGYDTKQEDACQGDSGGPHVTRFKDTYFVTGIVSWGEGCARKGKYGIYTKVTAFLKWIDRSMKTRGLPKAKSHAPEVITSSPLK

Homo sapiens [2] = species: Homo sapiens; assay: Selectivity ratio of Ki for plasma kallikrein (unknown origin) to Ki for tissue factor-factor 7a (unknown origin) interaction
Homo sapiens [3] = species: Homo sapiens; assay: Selectivity ratio of Ki for trypsin (unknown origin) to Ki for tissue factor-factor 7a (unknown origin) interaction
Homo sapiens [4] = species: Homo sapiens; assay: Selectivity ratio of Ki for thrombin (unknown origin) to Ki for tissue factor-factor 7a (unknown origin) interaction
Homo sapiens [5] = species: Homo sapiens; assay: Selectivity ratio of Ki for factor-9a (unknown origin) to Ki for tissue factor-factor 7a (unknown origin) interaction
Homo sapiens [6] = species: Homo sapiens; assay: Selectivity ratio of Ki for factor-11a (unknown origin) to Ki for tissue factor-factor 7a (unknown origin) interaction
Homo sapiens [7] = species: Homo sapiens; assay: Selectivity ratio of Ki for factor-10a (unknown origin) to Ki for tissue factor-factor 7a (unknown origin) interaction
Plasma [8] = assay: Anticoagulant activity in factor 7 deficient human plasma assessed as concentration required to prothrombin time; type: functional
Plasma [9] = assay: Fraction unbound in human plasma; type: ADME, cell-free

Sequence of Coagulation factor VII/tissue factor (P08709 61-212 limits assumed): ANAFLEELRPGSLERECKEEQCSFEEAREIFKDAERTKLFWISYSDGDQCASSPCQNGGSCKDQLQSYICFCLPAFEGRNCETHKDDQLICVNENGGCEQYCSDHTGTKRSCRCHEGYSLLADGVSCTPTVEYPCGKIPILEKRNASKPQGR
Sequence of Coagulation factor VII/tissue factor (P08709 213-466 limits assumed): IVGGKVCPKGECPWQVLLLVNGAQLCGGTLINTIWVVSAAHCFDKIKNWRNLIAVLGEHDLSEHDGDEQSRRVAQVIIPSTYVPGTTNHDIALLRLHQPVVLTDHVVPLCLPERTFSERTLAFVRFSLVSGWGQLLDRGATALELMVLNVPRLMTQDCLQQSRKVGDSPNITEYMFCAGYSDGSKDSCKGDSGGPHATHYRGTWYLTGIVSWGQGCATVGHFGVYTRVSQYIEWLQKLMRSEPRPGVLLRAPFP
Sequence of Coagulation factor VII/tissue factor (P13726 33-295 partner limits assumed): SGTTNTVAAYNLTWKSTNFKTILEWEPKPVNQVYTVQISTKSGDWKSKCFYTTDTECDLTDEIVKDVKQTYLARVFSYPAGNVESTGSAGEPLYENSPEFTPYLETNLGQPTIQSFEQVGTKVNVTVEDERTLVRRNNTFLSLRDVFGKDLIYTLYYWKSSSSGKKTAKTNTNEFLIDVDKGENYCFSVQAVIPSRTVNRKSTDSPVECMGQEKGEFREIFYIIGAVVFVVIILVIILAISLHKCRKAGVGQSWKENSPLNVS

| SMILES | Ki [1] [µM] | Ki (Prothrombin) [µM] | Ki (Coagulation factor X) [µM] | also measured |
| --- | --- | --- | --- | --- |
| CCCNc1cnc2n(c1=O)[C@H](C(=O)NCc1ccc(C(=N)N)cc1)C[C@@]2(C)CC | 0.15 | 2.1 | > 15 | – |
| CCC1(CC)C[C@@H](C(=O)NCc2ccc3c(N)noc3c2)n2c1c(Cl)nc(NC1CCC1)c2=O | 1.9 | – | – | – |
| CNC(=O)[C@]1(C)C[C@@H](C(=O)NCc2ccc(C(=N)N)cc2)n2c1c(Cl)nc(NC1CCC1)c2=O | 2.1 | > 15 | 1.1 | – |
| CCCNc1cnc2n(c1=O)[C@H](C(=O)NCc1ccc(C(=N)N)cc1)CC2(C)C | 0.29 | 1.8 | > 15 | – |
| CCC1(CC)C[C@@H](C(=O)NCc2ccc3c(N)nccc3c2)n2c1c(Cl)nc(NC1CCC1)c2=O | 0.36 | – | – | – |
| CCCC1(CCC)C[C@@H](C(=O)NCc2ccc(C(=N)N)cc2)n2c1c(Cl)nc(NC1CCC1)c2=O | 0.028 | 0.17 | 0.55 | – |
| N=C(N)c1ccc(CNC(=O)[C@@H]2CC3(CCCC3)c3c(Cl)nc(NC4CCC4)c(=O)n32)cc1 | 0.099 | 0.078 | > 15 | – |
| CCCNc1cnc2n(c1=O)[C@H](C(=O)NCc1ccc(C(=N)N)cc1)CC2 | 0.186 | 0.15 | > 15 | – |
| CCC1(CC)C[C@@H](C(=O)NCc2ccc(CN)cc2)n2c1c(Cl)nc(NC1CCC1)c2=O | 0.3 | – | – | – |
| C[C@@]1(C(=O)NCc2ccccc2)C[C@@H](C(=O)NCc2ccc(C(=N)N)cc2)n2c1c(Cl)nc(NC1CCC1)c2=O | 0.56 | > 15 | 3.7 | – |
| CCC1(CC)C[C@@H](C(=O)NCc2ccc(C(=N)N)cc2)n2c1c(Cl)nc(NC1CCC1)c2=O | 0.0073 | 0.21 | 3.3 | Ratio Ki (Homo sapiens [2]): < 3; Ratio Ki (Homo sapiens [3]): < 3; Ratio Ki (Homo sapiens [4]): 30; Ratio Ki (Homo sapiens [5]): > 160; Ratio Ki (Homo sapiens [6]): > 160; Ratio Ki (Homo sapiens [7]): > 160; Activity (Plasma [8]): 5.6 µM; Cp(f) (Plasma [9]): 6.8% |
| N=C(N)c1ccc(CNC(=O)[C@@H]2CCc3c(Cl)nc(NC4CCC4)c(=O)n32)cc1 | 0.03 | 0.035 | > 15 | – |
| C=CC[C@]1(C)C[C@@H](C(=O)NCc2ccc(C(=N)N)cc2)n2c1c(Cl)nc(NC1CCC1)c2=O | 0.0058 | 0.22 | 0.65 | – |
| CCCNc1cnc2n(c1=O)[C@H](C(=O)NCc1ccc(C(=N)N)cc1)CC2(CC)CC | 0.075 | 5.2 | 12 | – |
| CCCNc1cnc2n(c1=O)[C@H](C(=O)NCc1ccc(C(=N)N)cc1)CC2(CCC)CCC | 0.62 | 1.2 | 3.6 | – |

Further lines, with some results ahead:

| Ki [1] [µM] | Ki (Prothrombin) [µM] | Ki (Coagulation factor X) [µM] | SMILES | also measured |
| --- | --- | --- | --- | --- |
| 0.072 | > 15 | > 15 | C[C@@]1(CO)C[C@@H](C(=O)NCc2ccc(C(=N)N)cc2)n2c1c(Cl)nc(NC1CCC1)c2=O | – |
| 0.024 | 0.23 | > 15 | CNc1nc(Cl)c2n(c1=O)[C@H](C(=O)NCc1ccc(C(=N)N)cc1)CC2(C)C | – |
| 0.017 | 0.13 | > 15 | CC(C)Nc1nc(Cl)c2n(c1=O)[C@H](C(=O)NCc1ccc(C(=N)N)cc1)CC2(C)C | – |
| 0.037 | 0.36 | > 15 | CC1(C)C[C@@H](C(=O)NCc2ccc(C(=N)N)cc2)n2c1c(Cl)nc(NC1CC1)c2=O | – |
| 0.19 | – | – | Cc1ccc(CNc2nc(Cl)c3n(c2=O)[C@H](C(=O)NCc2ccc(C(=N)N)cc2)CC3(C)C)o1 | – |
| 0.076 | 0.22 | > 15 | CC1(C)C[C@@H](C(=O)NCc2ccc(C(=N)N)cc2)n2c1c(Cl)nc(NCC1CCCCC1)c2=O | – |
| 0.132 | 0.032 | – | CC(C)(C)OC(=O)CNc1nc(Cl)c2n(c1=O)[C@H](C(=O)NCc1ccc(C(=N)N)cc1)CC2(C)C | – |
| 0.019 | 0.26 | > 15 | CCNc1nc(Cl)c2n(c1=O)[C@H](C(=O)NCc1ccc(C(=N)N)cc1)CC2(C)C | – |
| 0.068 | 0.22 | 2.8 | CC(C)(C)Nc1nc(Cl)c2n(c1=O)[C@H](C(=O)NCc1ccc(C(=N)N)cc1)CC2(C)C | – |
| 0.043 | 0.22 | > 15 | CC(C)CNc1nc(Cl)c2n(c1=O)[C@H](C(=O)NCc1ccc(C(=N)N)cc1)CC2(C)C | – |
| 0.06 | 0.16 | > 15 | CC1(C)C[C@@H](C(=O)NCc2ccc(C(=N)N)cc2)n2c1c(Cl)nc(NC1CCCC1)c2=O | – |
| 0.023 | 0.2 | > 15 | CC1(C)C[C@@H](C(=O)NCc2ccc(C(=N)N)cc2)n2c1c(Cl)nc(NC1CCC1)c2=O | – |
| 0.023 | 0.036 | 1 | CCC[C@]1(C)C[C@@H](C(=O)NCc2ccc(C(=N)N)cc2)n2c1c(Cl)nc(NC1CCC1)c2=O | – |
| 0.13 | – | – | COCC(C)Nc1nc(Cl)c2n(c1=O)[C@H](C(=O)NCc1ccc(C(=N)N)cc1)CC2(C)C (stereo partly specified) | – |
| 0.07 | 0.38 | > 15 | CC1(C)C[C@@H](C(=O)NCc2ccc(C(=N)N)cc2)n2c1c(Cl)nc(NC1(CO)CCCC1)c2=O | – |
| 0.021 | 0.11 | 2.2 | CCC[C@@]1(C)C[C@@H](C(=O)NCc2ccc(C(=N)N)cc2)n2c1c(Cl)nc(NC1CCC1)c2=O | – |
| 0.084 | – | – | CC(Nc1nc(Cl)c2n(c1=O)[C@H](C(=O)NCc1ccc(C(=N)N)cc1)CC2(C)C)C(C)(C)C (stereo partly specified) | – |
